From ChEMBL document CHEMBL3603801 (J Med Chem, 2015)

Assay: Ratio of drug level in rat cerebrospinal fluid to plasma at 0.5 mg/kg, iv after 0.5 hrs
Assay type: ADME, organism-based, CSF/Plasma
Conditions: cerebrospinal fluid and plasma
Method in brief: (§1)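 Rats given 0.5 mg/kg iv in 10% DMA + 10% Solutol HS15 + 80% saline, or for some compounds 10% DMA + 10% Solutol HS15 + 80% (30% (2-hydroxypropyl)-β-cyclodextrin in saline). Brain:plasma and CSF:plasma ratios taken at 0.5 and 2 h; quantification limit 1.00 ng/mL.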
For N#Cc1cc(Cl)cc(-c2cc(-c3ccccn3)ncn2)c1, the Kp at 0.5 h was 0.01. With Cc1cc(C#N)cc(-c2cc(-n3cccn3)ncn2)c1 the Kp at 0.5 h was 0.02. With N#Cc1cc(Cl)cc(-c2cc(-c3ccc(F)cn3)ncn2)c1 the Kp at 0.5 h was 0.01. Work on N#Cc1cc(C#N)cc(-c2cc(-c3ccc(F)cn3)ncn2)c1 yielded a Kp at 0.5 h of 0.04. N#Cc1ccc(-c2cc(-c3cc(Cl)cc(C#N)c3)ncn2)nc1 showed a Kp at 0.5 h of 0.01.

Assay: Ratio of drug level in rat cerebrospinal fluid to plasma at 0.5 mg/kg, iv after 2 hrs
Assay type: ADME, organism-based, CSF/Plasma
Conditions: cerebrospinal fluid and plasma
Cc1cc(C#N)cc(-c2cc(-n3cccn3)ncn2)c1 showed a Kp at 2 h of 0.01. Work on N#Cc1cc(C#N)cc(-c2cc(-c3ccc(F)cn3)ncn2)c1 yielded a Kp at 2 h of 0.07.

Assay: Volume of distribution at steady state in rat at 0.5 mg/kg, iv
Assay type: ADME, organism-based
Conditions: in vivo, read-out: Vdss
For N#Cc1cc(Cl)cc(-c2cc(-c3ccccn3)ncn2)c1, the Vd was 4.4 L/kg. With Cc1cc(C#N)cc(-c2cc(-n3cccn3)ncn2)c1 the Vd was 2.5 L/kg. Compound N#Cc1cc(Cl)cc(-c2cc(-c3ccc(F)cn3)ncn2)c1 has a Vd of 3.7 L/kg. N#Cc1cc(C#N)cc(-c2cc(-c3ccc(F)cn3)ncn2)c1 showed a Vd of 3.3 L/kg. N#Cc1ccc(-c2cc(-c3cc(Cl)cc(C#N)c3)ncn2)nc1 showed a Vd of 4.9 L/kg.

Assay: Ratio of drug level in rat brain to plasma at 0.5 mg/kg, iv after 0.5 hrs
Assay type: ADME, organism-based
Conditions: brain and plasma, read-out: BPR
Method in brief: as §1
Compound N#Cc1cc(Cl)cc(-c2cc(-c3ccccn3)ncn2)c1 has a Kp at 0.5 h of 1.7. Cc1cc(C#N)cc(-c2cc(-n3cccn3)ncn2)c1 showed a Kp at 0.5 h of 1.7. Work on N#Cc1cc(Cl)cc(-c2cc(-c3ccc(F)cn3)ncn2)c1 yielded a Kp at 0.5 h of 2.9. In the case of N#Cc1cc(C#N)cc(-c2cc(-c3ccc(F)cn3)ncn2)c1, the Kp at 0.5 h is reported as 5.5. For N#Cc1ccc(-c2cc(-c3cc(Cl)cc(C#N)c3)ncn2)nc1, the Kp at 0.5 h was 4.7.

Assay: Apparent permeability across apical to basolateral side of human Caco2 cells
Assay type: ADME, cell-based
Conditions: Caco-2
Method in brief: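 Caco-2 monolayer; apparent permeability measured in the apical-to-basolateral direction, with efflux ratio also reported.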
In the case of N#Cc1cc(Cl)cc(-c2cc(-c3ccc(F)cn3)ncn2)c1, the Papp A→B is reported as 13 ×10⁻⁶ cm/s.

Assay: Ratio of drug level in rat brain to plasma at 0.5 mg/kg, iv after 2 hrs
Assay type: ADME, organism-based
Conditions: brain and plasma, read-out: BPR
Method in brief: as §1
In the case of N#Cc1cc(Cl)cc(-c2cc(-c3ccccn3)ncn2)c1, the Kp at 2 h is reported as 1.9. Cc1cc(C#N)cc(-c2cc(-n3cccn3)ncn2)c1 gave a Kp at 2 h of 1.9. Work on N#Cc1cc(Cl)cc(-c2cc(-c3ccc(F)cn3)ncn2)c1 yielded a Kp at 2 h of 2.7. Work on N#Cc1cc(C#N)cc(-c2cc(-c3ccc(F)cn3)ncn2)c1 yielded a Kp at 2 h of 8.2. For N#Cc1ccc(-c2cc(-c3cc(Cl)cc(C#N)c3)ncn2)nc1, the Kp at 2 h was 6.7.

Assay: Oral bioavailability in rat
Assay type: ADME, organism-based
Conditions: in vivo
With N#Cc1cc(Cl)cc(-c2cc(-c3ccc(F)cn3)ncn2)c1 the bioavailability was 100%.
